Assay results taken from ChEMBL document CHEMBL1154683, “Bis(dialkylaminethiocarbonyl)disulfides as potent and selective monoglyceride lipase inhibitors” (J Med Chem, 2009).
Changes are numbered by the printed parent chain. Active and inactive are the calls of the source. The rule behind the calls is not given here.

Key:
[1] = target: T1, Monoglyceride lipase (Homo sapiens) (UniProt Q99685); test: Inhibition of human MGL activity using [3H]2-oleoylglycerol substrate at 10 uM by liquid scintillation counting
T1 sequence (whole entry): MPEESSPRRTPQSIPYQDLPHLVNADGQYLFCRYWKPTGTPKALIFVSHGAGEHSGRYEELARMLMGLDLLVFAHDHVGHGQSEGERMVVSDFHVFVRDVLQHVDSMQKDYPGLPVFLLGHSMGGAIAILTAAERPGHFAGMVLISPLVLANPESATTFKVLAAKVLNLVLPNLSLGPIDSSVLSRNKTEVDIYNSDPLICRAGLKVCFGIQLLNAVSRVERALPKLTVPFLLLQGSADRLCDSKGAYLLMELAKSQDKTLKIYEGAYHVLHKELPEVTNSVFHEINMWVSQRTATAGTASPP
Summary of the method: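 Single-point screen on recombinant human MGL at 10 μM, with a parallel screen at 100 μM.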

[2] = target: T2, Fatty-acid amide hydrolase 1 (Homo sapiens, UniProt O00519); test: Inhibition of human recombinant FAAH-maltose binding protein
T2 sequence (O00519 whole entry): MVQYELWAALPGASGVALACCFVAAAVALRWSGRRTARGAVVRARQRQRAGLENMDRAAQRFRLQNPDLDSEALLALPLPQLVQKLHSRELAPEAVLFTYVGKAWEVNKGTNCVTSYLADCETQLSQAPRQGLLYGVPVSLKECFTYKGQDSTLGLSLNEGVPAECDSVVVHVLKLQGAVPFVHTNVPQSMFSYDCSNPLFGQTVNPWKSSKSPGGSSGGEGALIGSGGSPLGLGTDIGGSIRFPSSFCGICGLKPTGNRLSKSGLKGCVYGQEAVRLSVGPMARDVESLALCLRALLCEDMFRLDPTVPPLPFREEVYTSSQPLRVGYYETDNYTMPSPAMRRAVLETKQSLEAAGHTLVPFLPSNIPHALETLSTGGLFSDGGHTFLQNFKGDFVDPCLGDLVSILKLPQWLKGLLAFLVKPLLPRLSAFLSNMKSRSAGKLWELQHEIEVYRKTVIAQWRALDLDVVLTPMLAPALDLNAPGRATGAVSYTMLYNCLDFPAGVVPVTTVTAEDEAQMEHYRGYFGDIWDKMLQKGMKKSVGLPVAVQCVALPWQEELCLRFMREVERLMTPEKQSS

Monoglyceride lipase [3] = target: T3, Monoglyceride lipase (Homo sapiens, UniProt Q99685); test: Inhibition of human MGL activity using [3H]2-oleoylglycerol substrate by liquid scintillation counting
T3 sequence (Q99685 whole entry): T1 sequence (whole entry)
Summary of the method: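 Recombinant human MGL was used, and inhibition was expressed as pIC50.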

Homo sapiens = organism: Homo sapiens; test: Selectivity ratio for human MGL activity to human recombinant FAAH
[4] = target: T1, Monoglyceride lipase (Homo sapiens); test: Inhibition of human MGL activity using [3H]2-oleoylglycerol substrate at 10 nM measured upto 1 hr by high dilution reversibility assay
Summary of the method: (§1)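 Recombinant human MGL preincubated with inhibitor at 30, 10 or 3 μM, then diluted 300-fold before substrate addition, giving 100, 33.3 and 10 nM during the activity read. Activity was followed up to 1 h postdilution and compared with a DMSO-preincubated control.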

Monoglyceride lipase [5] = target: Monoglyceride lipase (Homo sapiens, UniProt Q99685, C242A); test: Inhibition of human MGL C242A mutant using [3H]2-oleoylglycerol substrate
[6] = tested on: T4, Monoglyceride lipase (Homo sapiens), Q99685 [C208A,C242A]; test: Inhibition of human MGL C208A/C242A double mutant using [3H]2-oleoylglycerol substrate
T4 sequence (whole entry): T1 sequence (whole entry) with C208A, C242A

[7] = target: T5, Aldehyde dehydrogenase, mitochondrial (Rattus norvegicus, UniProt P11884); test: Inhibition of recombinant rat ALDH activity in liver mitochondria
T5 sequence (P11884 whole entry): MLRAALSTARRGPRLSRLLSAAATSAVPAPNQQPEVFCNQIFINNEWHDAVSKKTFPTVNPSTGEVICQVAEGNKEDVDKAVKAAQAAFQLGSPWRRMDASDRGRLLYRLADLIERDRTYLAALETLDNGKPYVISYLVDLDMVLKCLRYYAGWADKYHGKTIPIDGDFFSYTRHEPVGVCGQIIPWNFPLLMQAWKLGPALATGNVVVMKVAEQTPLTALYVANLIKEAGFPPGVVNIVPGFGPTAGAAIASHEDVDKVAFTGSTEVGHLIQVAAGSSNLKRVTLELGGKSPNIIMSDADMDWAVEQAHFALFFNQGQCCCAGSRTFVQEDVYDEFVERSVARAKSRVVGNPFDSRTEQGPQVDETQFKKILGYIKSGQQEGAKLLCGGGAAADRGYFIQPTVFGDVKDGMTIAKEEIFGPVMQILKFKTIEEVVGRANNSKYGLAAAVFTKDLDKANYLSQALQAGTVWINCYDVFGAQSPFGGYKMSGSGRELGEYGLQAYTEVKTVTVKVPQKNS

Monoglyceride lipase [8] = target: Monoglyceride lipase (Homo sapiens, UniProt Q99685, C208A); test: Inhibition of human MGL C208A mutant using [3H]2-oleoylglycerol substrate
[9] = target: T1, Monoglyceride lipase (Homo sapiens); test: Inhibition of human MGL activity using [3H]2-oleoylglycerol substrate assessed as reversible enzyme activity in presence of 1,4-dithio-DL-threitol
Summary of the method: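 Recombinant human MGL incubated with inhibitor to allow disulfide bond formation. DTT (10^-2 M) was then added before substrate addition and the MGL activity read.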

[10] = target: T1, Monoglyceride lipase (Homo sapiens); test: Inhibition of human MGL activity using [3H]2-oleoylglycerol substrate at 100 nM measured upto 1 hr by high dilution reversibility assay; summary of the method: as §1
[11] = target: T1, Monoglyceride lipase (Homo sapiens); test: Inhibition of human MGL activity using [3H]2-oleoylglycerol substrate at 33.3 nM measured upto 1 hr by high dilution reversibility assay; summary of the method: as §1

Sequence of Monoglyceride lipase (Homo sapiens, UniProt Q99685, C242A) (Q99685 whole entry C242A): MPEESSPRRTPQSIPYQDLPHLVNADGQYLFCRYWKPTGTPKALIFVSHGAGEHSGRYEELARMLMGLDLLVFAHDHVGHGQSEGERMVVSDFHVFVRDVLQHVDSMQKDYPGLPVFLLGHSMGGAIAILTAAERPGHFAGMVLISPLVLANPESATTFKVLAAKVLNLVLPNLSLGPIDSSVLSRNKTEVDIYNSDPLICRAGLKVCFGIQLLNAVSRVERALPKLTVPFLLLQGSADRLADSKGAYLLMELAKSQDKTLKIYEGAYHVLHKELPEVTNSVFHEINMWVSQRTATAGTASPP
Sequence of Monoglyceride lipase (Homo sapiens, UniProt Q99685, C208A) (Q99685 whole entry C208A): as the sequence (Q99685 whole entry C242A) above, with C208A, A242C counted along it

Compound	inhibition [1]	IC50 [2]	IC50 (Monoglyceride lipase [3])	also measured
CN(C(=S)SSC(=S)N(C)C1CCCCC1)C1CCCCC1	> 50%	0.00479 mM	0.141 µM	–
CCN(CC)C(=S)SC [METHYLDIETHYL CARBAMODITHIOATE]	–	> 1 mM	> 1000 µM	–
CN(C)C(=S)SSC(=S)N(C)C [THIRAM]	> 50%	0.0447 mM	0.977 µM	Selectivity ratio (Homo sapiens): 45
CN1CCN(C(=S)SSC(=S)N2CCN(C)CC2)CC1	> 50%	0.2 mM	0.11 µM	Activity [4]: Active; IC50 (Monoglyceride lipase [5]): 302 nM; Activity [6]: inactive; IC50 [7]: 15.8 µM; IC50 (Monoglyceride lipase [8]): 8.32 µM; Activity [9]: Active; Activity [10]: Active; Activity [11]: Active
CC1CCCC(C)N1C(=S)SSC(=S)N1C(C)CCCC1C (centres undefined)	> 50%	> 1 mM	0.479 µM	–
CN(C)C(=S)SC(=S)N1CCOCC1	> 50%	> 1 mM	6.46 µM	–
S=C(SSC(=S)N1CCc2ccccc2C1)N1CCc2ccccc2C1	> 50%	> 1 mM	0.347 µM	–
COc1nn(-c2ccc(NC(=O)OCc3ccccc3)c(C)c2)c(=O)o1	–	7.76e-05 mM	0.0204 µM	Selectivity ratio (Homo sapiens): 3
CN(C(=S)SSC(=S)N(C)c1ccccc1)c1ccccc1	> 50%	0.0339 mM	0.741 µM	–
S=C(SSC(=S)N1CCCCCC1)N1CCCCCC1	> 50%	> 1 mM	0.813 µM	–
S=C(SSC(=S)N1CCC(Cc2ccccc2)CC1)N1CCC(Cc2ccccc2)CC1	> 50%	> 1 mM	6.92 µM	–
S=C(CSC(=S)N1CCOCC1)N1CCOCC1	> 50%	> 1 mM	15.5 µM	–
S=C(SSC(=S)N1CCCCC1)N1CCCCC1 [BIS(PIPERIDINYLTHIOCARBONYL)DISULFIDE]	> 50%	> 1 mM	0.316 µM	–
CSC(=S)N1CCOCC1	> 50%	> 1 mM	> 1000 µM	–
CCCCCCCCCCCCCCCCN(CC)C(=S)SSC(=S)N(CC)CCCCCCCCCCCCCC	> 50%	> 1 mM	10.5 µM	–
CN(C)C(=S)SC(=S)N(C)C [BIS(DIMETHYLAMINETHIOCARBONYL)MONOSULFIDE]	> 50%	> 1 mM	12.3 µM	–
CCN(CC)C(=S)SCSC(=S)N(CC)CC	> 50%	> 1 mM	20.9 µM	–
CN(Cc1ccccc1)C(=S)SSC(=S)N(C)Cc1ccccc1	> 50%	> 1 mM	0.437 µM	–
S=C(SSC(=S)N1CCN(c2ccccc2)CC1)N1CCN(c2ccccc2)CC1	> 50%	0.135 mM	0.49 µM	–
S=C(SSC(=S)N1CCSCC1)N1CCSCC1	> 50%	0.0251 mM	0.316 µM	–
CCCCC/C=C\C/C=C\C/C=C\C/C=C\CCCC(=O)C(F)(F)F [ARACHIDONYL TRIFLUOROMETHYLKETONE]	–	1.23e-05 mM	6.46 µM	Selectivity ratio (Homo sapiens): 0.002

Compound	inhibition [1]	IC50 [2]	IC50 (Monoglyceride lipase [3])	also measured
S=C(SSC(=S)N1CCOCC1)N1CCOCC1	> 50%	0.0794 mM	0.219 µM	–
CCN(CC)C(=O)CSC(=S)N(CC)CC [(DIETHYLCARBAMOYL)METHYLENE DIETHYLCARBAMODITHIOATE]	> 50%	> 1 mM	631 µM	–
S=C(SSC(=S)N1CCCC1)N1CCCC1 [BIS(PYRROLIDINYLTHIOCARBONYL)DISULFIDE]	> 50%	> 1 mM	0.912 µM	–
C1CCN(SSN2CCCCC2)CC1	> 50%	> 1 mM	9.55 µM	–
O=C(CSC(=S)N1CCOCC1)N1CCOCC1	> 50%	> 1 mM	219 µM	–
S=C(SSC(=S)N(Cc1ccccc1)Cc1ccccc1)N(Cc1ccccc1)Cc1ccccc1 [BIS(DIBENZYLAMINETHIOCARBONYL)DISULFIDE]	> 50%	> 1 mM	9.55 µM	–
CN1CCN(C(=S)SCSC(=S)N2CCN(C)CC2)CC1	> 50%	> 1 mM	95.5 µM	–
S=C(SSC(=S)N1CCN(Cc2ccccc2)CC1)N1CCN(Cc2ccccc2)CC1	> 50%	0.17 mM	5.01 µM	–
S=C(SSC(=S)N1CCCc2ccccc21)N1CCCc2ccccc21	> 50%	> 1 mM	0.741 µM	–
CCCCC/C=C\C/C=C\C/C=C\C/C=C\CCCCN1C(=O)CCC1=O	–	0.00219 mM	1.12 µM	Selectivity ratio (Homo sapiens): 1.95
S=C(SCSC(=S)N1CCOCC1)N1CCOCC1	> 50%	> 1 mM	102 µM	–
CCN(CC)C(=S)CSC(=S)N(CC)CC [(DIETHYLTHIOCARBAMOYL)METHYLENE DIETHYLCARBAMODITHIOATE]	> 50%	> 1 mM	19.1 µM	–
C1CN(SSN2CCOCC2)CCO1 [DITHIODIMORPHOLINE]	> 50%	> 1 mM	11.2 µM	–
CCN(CC)SSN(CC)CC	> 50%	> 1 mM	7.94 µM	–
CC1CCN(C(=S)SSC(=S)N2CCC(C)CC2)CC1	> 50%	> 1 mM	0.269 µM	–
CCN(CC)C(=S)SSC(=S)N(CC)CC	> 50%	0.363 mM	1.26 µM	–
S=C(SSC(=S)N1CCN(C2CCCCC2)CC1)N1CCN(C2CCCCC2)CC1	> 50%	> 1 mM	0.166 µM	–
CCN(Cc1ccccc1)C(=S)SSC(=S)N(CC)Cc1ccccc1	> 50%	> 1 mM	4.07 µM	–
O=C(Nc1cccc(-c2ccccc2)c1)OC1CCCCC1	–	0.00575 mM	10 µM	Selectivity ratio (Homo sapiens): 0.57
CN(C)C(=O)n1nnnc1Cc1ccc(-c2ccccc2)cc1	–	–	0.055 µM	–
